Source: ChEMBL document CHEMBL4425108, “A Selective and Slowly Reversible Inhibitor of l-Type Amino Acid Transporter 1 (LAT1) Potentiates Antiproliferative Drug Efficacy in Cancer Cells” (J Med Chem, 2016)
In brackets after ≈: the same amount, converted by molar mass. Activity calls are given as the source filed them. The calls are words filed in the database; no cut-off is given here.

How the values were obtained:
[1] = fCmax in mouse heart at 23 umol/kg, ip administered as bolus by LC-MS analysis; type: ADME, organism-based; conditions: in vivo
Procedure, shortened: (§1)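 Male mice (25 ± 5 g) dosed i.p. as a bolus at 23 µmol/kg in DMSO/hydroxypropyl-β-cyclodextrin/saline vehicle, sampled at time points 10–480 min; plasma and tissue homogenates (1:3 water) analysed by LC-MS. […] Mean ± SEM.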

[2] = target: T1, Large neutral amino acids transporter small subunit 1 (Homo sapiens, UniProt Q01650); assay: Drug uptake in human MCF7 cells assessed as LAT1 mediated drug transport per mg of protein at 100 uM measured 5 mins after warm wash by HPLC analysis; type: ADME, cell-based; conditions: mcf7, 5 min
Procedure, shortened: (§2)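 MCF-7 monolayers were incubated with 100 µM compound in HBSS at 37 °C for 5 or 30 min. Cells got three washes with ice-cold or warm (37 °C) HBSS; in the warm 30 min arm they were washed after 5 min and again after 30 min. Lysates (0.1 M NaOH) were quantified by HPLC-UV against a spiked lysate standard curve and normalised to protein (Bio-Rad assay).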

[3] = Tmax in mouse plasma at 23 umol/kg, ip administered as bolus by LC-MS analysis; type: ADME, organism-based
Procedure, shortened: (§3)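 Adult male mice (25 ± 5 g) given a single i.p. bolus of 23 µmol/kg, dosing solution 1.36 mM in 10% (v/v) DMSO, 20% (w/v) hydroxypropyl-β-cyclodextrin, 0.9% NaCl in water. Decapitation at time points 10–480 min; plasma, brain, liver, prostate, kidney, heart collected. Acetonitrile precipitation with repaglinide internal standard, LC-MS (ESI positive). tmax and t½β taken from concentration-time data; mean ± SEM, n=3.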

[4] = Chemical stability of the compound in Tris-HCl buffer at pH 7.4 and 37 degreeC measured after 24 hrs by HPLC method; type: physicochemical; conditions: pH 7.4, 24 h
Procedure, shortened: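 Incubated in isotonic Tris-HCl buffer, pH 7.4, at 37 °C for 24 h; monitored by UV-HPLC.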

[5] = Cmax in mouse kidney at 23 umol/kg, ip administered as bolus by LC-MS analysis; type: ADME, organism-based; design: dose 23 umol/kg, route intraperitoneal; conditions: in vivo
Procedure, shortened: (§4)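 Male adult mice (25 ± 5 g) given a single i.p. bolus at 23 µmol/kg. The dosing solution was 1.36 mM in 10% (v/v) DMSO, 20% (w/v) hydroxypropyl-β-cyclodextrin and 0.9% NaCl. Animals were decapitated at seven time points from 10 to 480 min. Plasma and tissues were acetonitrile-precipitated with repaglinide internal standard and analysed by LC-MS. Parameters were derived from concentration–time data, mean ± SEM (n=3).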

MCF7 [6] = assay: Antiproliferative activity against human MCF7 cells assessed as reduction in cell viability at 25 measured after 48 hrs by resazurin dye-based fluorimetric analysis; type: functional
Procedure, shortened: (§5)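 MCF-7 cells were seeded at 2 × 10^4 cells/well on collagen-coated plates and treated one day later. Agents were given alone or combined (25 or 100 µM with 100 µM partner drug) in growth medium for 3 days. Viability was read daily by resazurin fluorescence (ex 560/em 590 nm) and expressed relative to untreated controls.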

[7] = target: T1, Large neutral amino acids transporter small subunit 1; assay: Inhibition of LAT1 in human MCF7 cells assessed as potentiation of cisplatin-induced antiproliferative activity by measuring reduction in cell viability at 100 uM measured after 48 hrs by resazurin dye-based fluorimetric analysis
Procedure, shortened: (§6)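 MCF-7 cells seeded 2 × 10^4/well on collagen-coated plates, treated one day later in growth medium with inhibitor (25 or 100 µM) plus bestatin or cisplatin (100 µM) for up to 3 days. Viability read daily by resazurin fluorescence (ex 560/em 590 nm). Viability is treated relative to untreated control. Mean ± SD, n=3.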

MCF7 [8] = assay: Antiproliferative activity against human MCF7 cells assessed as reduction in cell viability at 25 measured after 72 hrs by resazurin dye-based fluorimetric analysis; type: functional; procedure, shortened: as §5
[9] = Tmax in mouse brain at 23 umol/kg, ip administered as bolus by LC-MS analysis; type: ADME, organism-based; procedure, shortened: as §3
[10] = Terminal half life in mouse kidney at 23 umol/kg, ip administered as bolus by LC-MS analysis; type: ADME, organism-based; conditions: read-out: beta t1/2; procedure, shortened: as §4
[11] = AUC (0 to 480 min) in mouse liver at 23 umol/kg, ip administered as bolus by LC-MS analysis; type: ADME, organism-based; design: dose 23 umol/kg, time < 8 hr, route intraperitoneal; conditions: in vivo, 8 h; procedure, shortened: as §4
[12] = AUC (0 to 480 min) in mouse plasma at 23 umol/kg, ip administered as bolus by LC-MS analysis; type: ADME, organism-based; design: dose 23 umol/kg, time < 8 hr, route intraperitoneal; conditions: in vivo, 8 h; procedure, shortened: as §4
[13] = fCmax in mouse liver at 23 umol/kg, ip administered as bolus by LC-MS analysis; type: ADME, organism-based; conditions: in vivo; procedure, shortened: as §1
[14] = Terminal half life in mouse liver at 23 umol/kg, ip administered as bolus by LC-MS analysis; type: ADME, organism-based; conditions: read-out: beta t1/2; procedure, shortened: as §4
[15] = Tmax in mouse heart at 23 umol/kg, ip administered as bolus by LC-MS analysis; type: ADME, organism-based; procedure, shortened: as §3
[16] = fCmax in mouse brain at 23 umol/kg, ip administered as bolus by LC-MS analysis; type: ADME, organism-based; conditions: in vivo; procedure, shortened: as §1
[17] = Plasma concentration in mouse at 23 umol/kg, ip measured after 10 mins; type: ADME, organism-based
[18] = Metabolic stability in mouse liver microsomes at 37 degreeC in presence of NADPH regenerating system measured after 2 hrs by HPLC analysis; type: ADME, Microsome
Procedure, shortened: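 Incubated at 37 °C for 2 h with mouse liver S9 fraction or with mouse liver microsomes plus NADPH; monitored by UV-HPLC chromatograms.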

[19] = target: T1, Large neutral amino acids transporter small subunit 1; assay: Inhibition of LAT1 in human MCF7 cells assessed as potentiation of bestatin-induced antiproliferative activity by measuring reduction in cell viability at 100 uM measured after 72 hrs by resazurin dye-based fluorimetric analysis; procedure, shortened: as §6
[20] = Cmax in mouse plasma at 23 umol/kg, ip administered as bolus by LC-MS analysis; type: ADME, organism-based; design: dose 23 umol/kg, route intraperitoneal; procedure, shortened: as §4
[21] = Fraction unbound in mouse liver at 23 umol/kg, ip administered as bolus by LC-MS analysis; type: ADME, organism-based
Procedure, shortened: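 Unbound fraction was measured by equilibrium dialysis at 100 µM in mouse plasma and in brain, liver, kidney, heart and prostate homogenates.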

[22] = Aqueous solubility of the compound measured after 4 hrs by HPLC method; type: physicochemical
[23] = Unbound AUC (0 to 480 mins) in mouse liver at 23 umol/kg, ip administered as bolus by LC-MS analysis; type: ADME, organism-based; conditions: in vivo; procedure, shortened: as §1
MCF7 [24] = assay: Antiproliferative activity against human MCF7 cells assessed as reduction in cell viability at 25 uM measured after 24 hrs by resazurin dye-based fluorimetric analysis; type: functional; procedure, shortened: as §5
[25] = fCmax in mouse prostate at 23 umol/kg, ip administered as bolus by LC-MS analysis; type: ADME, organism-based, Prostate gland; conditions: in vivo; procedure, shortened: as §1
[26] = fCmax in mouse plasma at 23 umol/kg, ip administered as bolus by LC-MS analysis; type: ADME, organism-based; conditions: in vivo; procedure, shortened: as §1
[27] = Unbound AUC (0 to 480 mins) in mouse prostate at 23 umol/kg, ip administered as bolus by LC-MS analysis; type: ADME, organism-based, Prostate gland; conditions: in vivo; procedure, shortened: as §1
[28] = target: T1, Large neutral amino acids transporter small subunit 1; assay: Drug uptake in human MCF7 cells assessed as LAT1 mediated drug transport per mg of protein at 100 uM measured 30 mins after cold wash by HPLC analysis; type: ADME, cell-based; conditions: mcf7, 0.5 h; procedure, shortened: as §2

T1 sequence (Q01650 whole entry): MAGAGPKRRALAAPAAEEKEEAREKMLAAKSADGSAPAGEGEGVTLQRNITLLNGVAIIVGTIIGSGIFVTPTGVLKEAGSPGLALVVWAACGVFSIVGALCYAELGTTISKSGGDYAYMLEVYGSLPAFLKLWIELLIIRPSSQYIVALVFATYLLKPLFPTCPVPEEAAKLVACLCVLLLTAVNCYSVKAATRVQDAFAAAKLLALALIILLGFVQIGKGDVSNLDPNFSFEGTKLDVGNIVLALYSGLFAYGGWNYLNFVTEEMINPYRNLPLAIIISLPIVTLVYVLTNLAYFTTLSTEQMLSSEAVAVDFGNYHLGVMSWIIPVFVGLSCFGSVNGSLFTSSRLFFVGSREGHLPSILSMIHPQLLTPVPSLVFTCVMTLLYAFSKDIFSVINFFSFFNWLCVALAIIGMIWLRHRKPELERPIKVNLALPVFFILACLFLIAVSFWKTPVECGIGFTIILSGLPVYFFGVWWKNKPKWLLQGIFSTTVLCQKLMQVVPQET

- fCmax [1]: 0.08 nmol/g
- Drug uptake [2]: 1.43 nmol/mg
- Tmax [3]: 10 min
- Stability [4]: Stable
- Cmax [5]: 22.5 nmol/g
- Tmax [9]: 30 min
- half-life [10]: 41.8 min
- AUC [11]: 1930 nmol/g/min
- AUC [12]: 795 nmol/min/mL
- fCmax [13]: 0.38 nmol/g
- half-life [14]: 52.8 min
- Tmax [15]: 30 min
- fCmax [16]: 0.02 nmol/g
- concentration at 10 min [17]: 20 µM
- Stability [18]: Stable
- Cmax [20]: 19.5 µM
- fraction unbound [21]: 0.0098
- solubility at 4 h [22]: 1160 µg/mL (≈ 1970 µM)
- fAUC [23]: 18.9 nmol/g/min
- fCmax [25]: 0.34 nmol/g
- fCmax [26]: 0.19 nmol/mL
- fAUC [27]: 18.4 nmol/g/min
- Drug uptake [28]: 2.63 nmol/mg
Structure (SMILES): CNC(=O)COc1ccc(-c2c(C#N)c(NC(=O)c3cccc(C[C@H](N)C(=O)O)c3)n3c(nc4ccccc43)c2C#N)cc1
- Activity (MCF7 [6]): inactive
- Activity [7]: 60.4%
- Activity (MCF7 [8]): 34.8%
- Activity [19]: 68.6%
- Activity (MCF7 [24]): 13.9%
